In ChEMBL document CHEMBL1148454, “[1-(3,5-difluoro-4-hydroxyphenyl)-1H-pyrrol-3-yl]phenylmethanone as a bioisostere of a carboxylic acid aldose reductase inhibitor” (J Med Chem, 2004):

Legend:
[1] = In vitro percentage inhibition of formation of DNPH-reactive carbonyl groups in BSA exposed to fructose at 1 mM concentration; assay type: functional
Method in brief: (§1)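 Bovine serum albumin (fraction V, essentially fatty acid free) incubated with fructose for 28 days. Compounds given as potassium salts in water; trolox as reference.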

[2] = In vitro percentage inhibition of formation of DNPH-reactive carbonyl groups in BSA exposed to fructose at […] concentration; assay type: functional
[3] = biological target: Aldo-keto reductase family 1 member B1 (Rattus norvegicus) (UniProt P07943); experiment: In vitro percentage inhibition of rat lens aldose reductase at 10E-7 M concentration
Method in brief: (§2)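 Rat lens (Fischer-344, both sexes) aldose reductase, assayed by spectrophotometric monitoring of NADPH oxidation. Compounds dissolved in 0.2 M NaHCO3. Inhibition at a single concentration, triplicate determinations.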

[4] = In vitro percentage inhibition of glycation-induced fluorescence changes of BSA at 1 mM concentration; assay type: functional; method in brief: as §1
[5] = In vitro percentage inhibition of glycation-induced fluorescence changes of BSA at […] concentration; assay type: functional
[6] = In vitro percentage inhibition of formation of DNPH-reactive carbonyl groups in BSA exposed to fructose at 5 mM concentration; assay type: functional; method in brief: as §1
[7] = biological target: Aldo-keto reductase family 1 member B1 (Rattus norvegicus, UniProt P07943); experiment: In vitro inhibitory activity of compound against rat lens aldose reductase
[8] = In vitro percentage inhibition of glycation-induced fluorescence changes of BSA at 5 mM concentration; assay type: functional; method in brief: as §1
[9] = biological target: Aldo-keto reductase family 1 member B1 (Rattus norvegicus) (UniProt P07943); experiment: In vitro percentage inhibition of rat lens aldose reductase at 10E-5 M concentration; method in brief: as §2
[10] = biological target: Aldo-keto reductase family 1 member B1 (Rattus norvegicus) (UniProt P07943); experiment: In vitro percentage inhibition of rat lens aldose reductase at 10E-6 M concentration; method in brief: as §2

inhibition [3] [%]	IC50 [7] [nM]	inhibition [9] [%]	inhibition [10] [%]	SMILES	inhibition [1] [%]	inhibition [2] [%]	inhibition [4] [%]	inhibition [5] [%]	inhibition [6] [%]	inhibition [8] [%]
29	396	88	68	O=C(c1ccccc1)c1ccn(-c2cc(F)c(O)c(F)c2)c1	48	55	64	68	61	74
				Cc1c(C)c2c(c(C)c1O)CCC(C)(C(=O)O)O2 (centres undefined)	36		59			
	23400	24	13	Oc1c(F)cc(-n2cccc2)cc1F						
	1970	78	37	O=C(O)Cn1ccc(C(=O)c2ccccc2)c1	28	51	48	67	67	81
